Platelet DG rel: inhibitors of platelet dense granule secretion, primary screen, cell-based, MLPCN, human platelets. human platelet-rich plasma, SFLLRN dense granule ATP release, luminescence. inhibition, %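 (compounds screened at 7.5 µM in platelet-rich plasma)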. 300,000 compounds, 0.22% hits;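 active = mean replicate score, as percent of positive control, at or above 50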
SENP8 block-1: SENP8 protease inhibitors, primary screen, biochemical, luminescence | AID 2540, 2010 | purified SENP8, Z-RLRGG-aminoluciferin cleavage | 330,000 compounds, 1.2% hits | inhibition, % at 10 µM; in the data active = inhibition above about 50%
Target sequence (Q96LD8 whole entry, looked up): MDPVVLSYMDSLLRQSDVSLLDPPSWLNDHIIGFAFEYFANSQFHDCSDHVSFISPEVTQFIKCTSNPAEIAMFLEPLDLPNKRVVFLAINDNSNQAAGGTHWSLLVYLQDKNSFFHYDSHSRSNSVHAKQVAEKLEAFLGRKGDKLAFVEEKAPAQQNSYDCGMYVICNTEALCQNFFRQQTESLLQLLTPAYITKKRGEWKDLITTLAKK
SENP8 block-2: human SENP8 protease inhibitors, primary screen, biochemical, fluorescence, Nedd8 protein substrate, uHTS | Sentrin-specific protease 8 (Homo sapiens), Q96LD8 | recombinant SENP8 | inhibition, % at 20 µM | 360,000 compounds, 0.64% hits | AID 602440, 2012; in the data active = inhibition mostly above about 40%, no sharp cut-off; inactive = mostly below about 27%
SENP6 inh: SENP6 protease inhibitors, primary screen, biochemical, luminescence, uHTS; Recombinant SENP6 catalytic domain, aminoluciferin luminescence; inhibition, % at 10 µM; 330,000 compounds, 1.8% hits;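 active = inhibition above about 50% at the single tested dose, limit read from the data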;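 note: plate controls were DMSO wells with enzyme for no effect and DMSO wells lacking enzyme for full effect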
SENP1 inh: human SENP1 catalytic domain inhibitors, primary screen, biochemical, FRET, uHTS. inhibition, % at 10 µM. AID 624204, 2012. 360,000 compounds, 0.21% hits. recombinant SENP1 catalytic domain, CyPet-SUMO1-YPet FRET cleavage;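 active = inhibition at least 30% at 10 µM, raw YFP signal under a set limit, fluorescence ratio 0.5 to 1.5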;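 note: 0% = enzyme with DMSO and 100% = no enzyme wells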
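Test system: human SENP1 catalytic domain; medium: Tris pH 8 buffer plus EDTA, NaCl, BME, BSA, NP40, catalase; incubation: 50 min reaction at room temperature; technique: FRET, CFP and YFP emission; controls: no-enzyme low control and enzyme-plus-DMSO high control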
SENP7 inh: SENP7 protease inhibitors, primary screen, biochemical, luminescence, uHTS | recombinant SENP7, Z-RLRGG-aminoluciferin luminescence, 40 min | 330,000 compounds, 1.5% hits | inhibition, % at 5 µM;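 active = inhibition above about 50% at the single test dose, limit read from the data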;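 note: plate controls were DMSO with enzyme for no effect and no enzyme buffer wells for full effect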
Target sequence (Q9BQF6 706-1050 limits assumed): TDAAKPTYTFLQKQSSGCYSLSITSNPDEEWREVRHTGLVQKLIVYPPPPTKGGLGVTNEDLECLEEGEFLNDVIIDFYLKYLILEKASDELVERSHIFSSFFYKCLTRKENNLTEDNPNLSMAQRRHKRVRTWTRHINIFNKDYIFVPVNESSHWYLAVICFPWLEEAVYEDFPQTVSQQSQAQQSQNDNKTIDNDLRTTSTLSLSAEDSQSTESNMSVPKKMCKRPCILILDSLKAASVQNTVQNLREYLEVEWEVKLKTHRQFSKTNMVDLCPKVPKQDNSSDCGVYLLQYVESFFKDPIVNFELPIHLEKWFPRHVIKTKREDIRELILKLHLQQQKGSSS
SENP8 confirm: SENP8 protease inhibitors, retest, confirmation, biochemical, luminescence, single concentration | 6,200 compounds, 40% hits | Recombinant SENP8, Z-RLRGG-aminoluciferin luminescence, 60 min | shares compounds with SENP7 inh | AID 488912, 2010 | inhibition, % at 12.5 µM;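 active = mean inhibition across replicates above about 50%, limit read from the data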
SENP6 conf: SENP6 protease inhibitors, confirmation, biochemical, luminescence, single concentration; shares compounds with SENP7 inh; recombinant SENP6, Z-RLRGG-aminoluciferin luminescence; inhibition, % at 12.5 µM; 6,200 compounds, 58% hits
SENP7 confirm: SENP7 protease inhibitors, retest, confirmation, biochemical, luminescence, single concentration; AID 488917, 2010; recombinant SENP7, Z-RLRGG-aminoluciferin luminescence, 40 min; 6,200 compounds, 69% hits; shares compounds with SENP7 inh; inhibition, % at 12.5 µM
Casp3 select: caspase-3 protease inhibitors, confirmation, selectivity assay for SENP inhibitor project, biochemical, single concentration | shares compounds with SENP7 inh | purified caspase-3, Z-DEVD-aminoluciferin luminescence, 60 min | inhibition, % at 12.5 µM | 6,200 compounds, 60% hits | AID 488918, 2010;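 active = mean inhibition above about 50%, limit read from the data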;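 note: plate controls were enzyme with DMSO for no effect and wells without caspase-3 for full effect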
SENP luc ctr: interferes with luciferase luminescence in SENP counter-screen; shares compounds with SENP7 inh; Pre-incubated SENP8/Z-RLRGG-aminoluciferin, luciferase luminescence interference; inhibition, % at 12.5 µM; 6,200 compounds, 39% hits; AID 488919;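 active = mean inhibition above about 50% when retested at one dose, limit read from the data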;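 note: plate controls were DMSO wells with completed reaction for no effect and substrate without enzyme for full effect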
The depositor's hits bear a star; i = inactive; · = no result given. An excerpt weighted towards active compounds, which were near 2.6% of everything screened.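 Rule for the calls, unless noted: active = mean inhibition above about 50% in the one-dose retest (limit read from the data); inactive = the rest.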

SMILES | Platelet DG rel | SENP8 block-1 | SENP8 block-2 | SENP6 inh | SENP1 inh | SENP7 inh | SENP8 confirm | SENP6 conf | SENP7 confirm | Casp3 select | SENP luc ctr
Cc1ccc2nc(NC(=O)c3ccccc3F)sc2c1 | 0 | 81* | -34 | 86* | 0 | 91* | 22 | 76* | 50* | 64* | 7
O=C(Nc1ncc([N+](=O)[O-])s1)c1ccccc1Br | 1 | 86* | 28 | 90* | -28 | 76* | 91* | 90* | 100* | 94* | 71*
COc1ccc(C2=NCCn3nc4cc([N+](=O)[O-])ccc4c32)cc1 | 0 | -9 | -39 | 2 | 7 | 3 | · | · | · | · | ·
Cc1cc(=O)[nH]c(N/N=C/c2sccc2C)n1 | 17 | 23 | 2 | 64* | 4 | 56* | 41 | 39 | 79* | 81* | 49
Cc1cc(NC(=O)CSc2nnc(C3COc4ccccc4O3)n2C)no1 (stereo not given) | -3 | -5 | 11 | 7 | 0 | 1 | · | · | · | · | ·
O=C(Nc1ccc2[nH]ncc2c1)c1cccc(F)c1 | 0 | -14 | 15 | 0 | 2 | 1 | · | · | · | · | ·
O=C(/C=C/c1c(F)cccc1Cl)Nc1cccnc1 | 5 | 83* | 14 | 87* | -3 | 90* | 28 | 85* | 98* | 87* | 44
CCOC(=O)N1CCN(S(=O)(=O)N2CCCC(C(=O)NCc3ccccc3OCC)C2)CC1 (stereo not given) | · | · | 9 | · | 1 | · | · | · | · | · | ·
O=C(NCc1ccccc1)C(c1ccc(C(F)(F)F)cc1)n1c(=O)c(-c2ccco2)nc2ccccc21 (stereo not given) | · | · | -433 | · | -64 | · | · | · | · | · | ·
COc1ccc(C(=O)O/N=C(\C)c2ccccc2)cc1 | 65* | 97* | 15 | 95* | 1 | 100* | 100* | 101* | 103* | 99* | 98*
N/C(=N\OC(=O)CCCc1ccccc1)c1ccccn1 | -3 | 12 | 4 | 50* | 2 | 37 | 28 | 28 | 73* | 73* | 54*
CC(NC(=O)c1ccco1)C(=O)N1CCN(C(c2ccccc2)c2ccccc2)CC1 (stereo not given) | -10 | -7 | 4 | -1 | 1 | 0 | · | · | · | · | ·
O=C(Nc1cccc(O)c1)c1c(O)c2ccccc2[nH]c1=O | 10 | 62* | -26 | 48 | -1 | 86* | 7 | 50* | 78* | 57* | 44
Cc1ccc(-c2nc3cc(NC(=O)C(C)C)ccc3o2)cc1C | -4 | 92* | -280 | 95* | 0 | 98* | 5 | 23 | 12 | 77* | 3
COc1ccc(S(=O)(=O)N(C)C[C@H]2Oc3ccc(NS(=O)(=O)c4cccs4)cc3C(=O)N([C@H](C)CO)C[C@@H]2C)cc1 | · | · | 20 | · | 2 | · | · | · | · | · | ·
COc1cccc2oc3ccc(C#Cc4ccccn4)cc3c(=O)c12 | 62* | 94* | i | 100* | -6 | 100* | 73* | 90* | 100* | 91* | 75*
Cc1cccc(/C=C\c2nc3ccccc3c(=O)[nH]2)c1 | -10 | 80* | -80 | 89* | 0 | 99* | 55* | 49 | 54* | 74* | 10
N#Cc1c(NC(=O)c2ccc([N+](=O)[O-])o2)sc2c1CCC2 | -2 | 47 | 35 | 80* | -82 | 15 | 58* | 79* | 79* | 76* | 10
COc1ccc(C(=O)Nc2nnc(-c3ccco3)s2)cc1 | -3 | 78* | -293 | 88* | -3 | 95* | -24 | 11 | 43 | 25 | 2
O=C(c1ccc(Cl)cc1)c1ccc(Oc2cc(NN3CCCCC3)c([N+](=O)[O-])cc2[N+](=O)[O-])cc1 | -1 | -8 | 39 | -28 | 4 | 15 | · | · | · | · | ·
O=[N+]([O-])c1ccc(O)c(C2=NNC(c3ccccc3F)C2)c1 (stereo not given) | 2 | 85* | 22 | -16 | 10 | 39 | -4 | 86* | 97* | 38 | 50*
COc1ccc(C(O)c2nc(-c3cncnc3)cs2)cc1 (stereo not given) | · | · | 10 | · | 1 | · | · | · | · | · | ·
c1ccc(N2CCN(c3nc4cc5c(cc4s3)OCCO5)CC2)cc1 | 12 | 5 | 13 | -4 | 2 | -3 | · | · | · | · | ·
COc1ccc(-c2cn3cc(C)ccc3n2)cc1OC | 18 | 36 | -333 | 57* | 2 | 16 | 68* | 65* | 90* | 89* | 78*
Nc1ccc(Br)c2cccnc12 | -7 | 75* | 35 | 85* | -24 | 62* | 27 | 63* | 33 | 2 | -3
SMILES | Platelet DG rel | SENP8 block-1 | SENP8 block-2 | SENP6 inh | SENP1 inh | SENP7 inh | SENP8 confirm | SENP6 conf | SENP7 confirm | Casp3 select | SENP luc ctr
O=C(/C=C/c1ccc(O)cc1)c1ccc(NC2=C(N3CCCCC3)C(=O)c3ccccc3C2=O)cc1 | 30 | 67* | 25 | 76* | -28 | 48 | 64* | 85* | 77* | 95* | 84*
Cn1c(=N)n(CC(=O)c2ccc(Cl)c(Cl)c2)c2ccccc21 | 9 | 36 | 9 | 51* | 3 | 52* | 37 | 27 | 19 | 19 | 23
Cc1ccc(C)c(NC(=S)c2nc3ccccc3s2)c1 | -5 | -18 | 26 | -27 | 2 | -14 | · | · | · | · | ·
O=C(c1cccc(Br)c1)c1coc2ccc(O)cc12 | · | 84* | 18 | 86* | 1 | 72* | 56* | 73* | 95* | 51* | 24
COc1cc(NC(=O)c2ccc(N3CCCC3=O)cc2)cc(OC)c1 | · | 60* | 25 | 70* | 2 | 72* | 46 | 61* | 73* | 84* | 56*
COC(=O)C1=CCCCC(O)=C1C(=O)OC | · | · | 17 | · | 1 | · | · | · | · | · | ·
